From ChEMBL document CHEMBL1158526, “Labeled 3-aryl-4-indolylmaleimide derivatives and their potential as angiogenic PET biomarkers” (Bioorg Med Chem, 2010)

Assays:
[1] = target: T1, Vascular endothelial growth factor receptor 2 (Homo sapiens, UniProt P35968); settings: HEK293, 10 uM
[2] = target: T1, Vascular endothelial growth factor receptor 2; settings: HEK293, 20 uM
[3] = target: Epidermal growth factor receptor (Homo sapiens, UniProt P00533); assay: Inhibition of EGFR after 80 mins by radiometric protein kinase assay
[4] = target: Receptor tyrosine-protein kinase erbB-2 (Homo sapiens, UniProt P04626); assay: Inhibition of ERBB2 after 80 mins by radiometric protein kinase assay
Method in brief: (§1)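 The substrate was Poly(Glu,Tyr)4:1. 12 concentrations were run in triplicate with 1% final DMSO, at 30 °C for 80 min. Reactions were stopped with 2% H₃PO₄, washed with 0.9% NaCl, and ³³P incorporation was read by scintillation counting.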

[5] = target: Insulin-like growth factor 1 receptor (Homo sapiens, UniProt P08069); assay: Inhibition of IGF1R after 80 mins by radiometric protein kinase assay
Method in brief: (§2)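 Radiometric [γ-33P]-ATP kinase assay with poly(Glu,Tyr) 4:1 substrate. Reaction run 80 min at 30 °C, stopped with 2% H3PO4 and washed with 0.9% NaCl. 33Pi incorporation counted by microplate scintillation. IC50 from 12 concentrations tested in triplicate, with Z'-factor used as plate control.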

[6] = target: Mast/stem cell growth factor receptor Kit (Homo sapiens, UniProt P10721); assay: Inhibition of KIT after 80 mins by radiometric protein kinase assay
Method in brief: as §1

[7] = target: Platelet-derived growth factor receptor alpha (Homo sapiens, UniProt P16234); assay: Inhibition of PDGFRalpha after 80 mins by radiometric protein kinase assay
Method in brief: (§3)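 Radiometric [γ-33P]-ATP kinase assay with poly(Ala,Glu,Lys,Tyr) 6:2:5:1 substrate. Incubated 30 °C for 80 min, then stopped with 2% H3PO4 and washed with 0.9% NaCl. 33Pi incorporation read by scintillation counting. IC50 from 12 concentrations in triplicate; plate quality checked by Z'-factor.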

[8] = target: Platelet-derived growth factor receptor beta (Homo sapiens, UniProt P09619); assay: Inhibition of PDGFRbeta after 80 mins by radiometric protein kinase assay
[9] = target: Angiopoietin-1 receptor (Homo sapiens, UniProt Q02763); assay: Inhibition of TIE2 after 80 mins by radiometric protein kinase assay
Method in brief: as §3

[10] = target: Vascular endothelial growth factor receptor 1 (Homo sapiens, UniProt P17948); assay: Inhibition of VEGFR1 after 80 mins by radiometric protein kinase assay
Method in brief: as §2

[11] = target: T1, Vascular endothelial growth factor receptor 2; assay: Inhibition of VEGFR2 after 80 mins by radiometric protein kinase assay
Method in brief: as §2

[12] = target: Vascular endothelial growth factor receptor 3 (Homo sapiens, UniProt P35916); assay: Inhibition of VEGFR3 after 80 mins by radiometric protein kinase assay
Method in brief: as §2

T1 sequence (P35968 whole entry): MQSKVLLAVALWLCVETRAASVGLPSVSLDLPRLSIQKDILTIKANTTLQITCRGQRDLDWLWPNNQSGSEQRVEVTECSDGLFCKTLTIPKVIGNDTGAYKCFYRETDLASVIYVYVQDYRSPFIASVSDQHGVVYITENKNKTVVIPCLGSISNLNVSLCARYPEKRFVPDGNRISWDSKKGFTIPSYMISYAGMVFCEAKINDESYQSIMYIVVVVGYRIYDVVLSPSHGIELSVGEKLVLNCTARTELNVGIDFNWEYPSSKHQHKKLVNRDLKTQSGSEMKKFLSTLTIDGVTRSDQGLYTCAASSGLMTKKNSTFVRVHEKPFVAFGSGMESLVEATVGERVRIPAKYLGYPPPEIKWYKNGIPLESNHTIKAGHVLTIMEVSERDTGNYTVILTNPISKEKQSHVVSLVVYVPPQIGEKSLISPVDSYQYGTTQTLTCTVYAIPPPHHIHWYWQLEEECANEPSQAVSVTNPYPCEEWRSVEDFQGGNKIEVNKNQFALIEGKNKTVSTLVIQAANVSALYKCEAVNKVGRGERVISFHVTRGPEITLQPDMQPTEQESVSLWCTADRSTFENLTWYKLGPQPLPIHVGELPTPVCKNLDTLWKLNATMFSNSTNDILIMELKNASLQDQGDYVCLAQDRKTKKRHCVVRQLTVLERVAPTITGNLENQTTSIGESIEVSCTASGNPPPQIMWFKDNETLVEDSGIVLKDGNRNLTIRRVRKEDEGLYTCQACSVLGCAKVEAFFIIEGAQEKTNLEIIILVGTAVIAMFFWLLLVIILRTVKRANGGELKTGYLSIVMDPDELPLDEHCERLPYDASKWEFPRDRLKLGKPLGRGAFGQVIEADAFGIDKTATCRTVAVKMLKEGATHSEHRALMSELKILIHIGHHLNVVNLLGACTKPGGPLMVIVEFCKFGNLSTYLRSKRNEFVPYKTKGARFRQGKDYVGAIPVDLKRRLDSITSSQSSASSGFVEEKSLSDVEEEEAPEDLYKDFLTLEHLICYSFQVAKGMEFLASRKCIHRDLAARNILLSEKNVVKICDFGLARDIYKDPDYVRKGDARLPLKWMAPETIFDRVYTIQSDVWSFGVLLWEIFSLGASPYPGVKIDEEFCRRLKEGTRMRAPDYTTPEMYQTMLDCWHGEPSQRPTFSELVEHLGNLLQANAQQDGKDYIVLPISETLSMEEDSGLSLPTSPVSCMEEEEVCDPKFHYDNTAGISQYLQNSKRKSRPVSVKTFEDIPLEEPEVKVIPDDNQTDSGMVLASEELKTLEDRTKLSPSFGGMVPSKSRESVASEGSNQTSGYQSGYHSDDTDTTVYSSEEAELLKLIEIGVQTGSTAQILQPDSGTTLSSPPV
Chain of Platelet-derived growth factor receptor beta (P09619 whole entry): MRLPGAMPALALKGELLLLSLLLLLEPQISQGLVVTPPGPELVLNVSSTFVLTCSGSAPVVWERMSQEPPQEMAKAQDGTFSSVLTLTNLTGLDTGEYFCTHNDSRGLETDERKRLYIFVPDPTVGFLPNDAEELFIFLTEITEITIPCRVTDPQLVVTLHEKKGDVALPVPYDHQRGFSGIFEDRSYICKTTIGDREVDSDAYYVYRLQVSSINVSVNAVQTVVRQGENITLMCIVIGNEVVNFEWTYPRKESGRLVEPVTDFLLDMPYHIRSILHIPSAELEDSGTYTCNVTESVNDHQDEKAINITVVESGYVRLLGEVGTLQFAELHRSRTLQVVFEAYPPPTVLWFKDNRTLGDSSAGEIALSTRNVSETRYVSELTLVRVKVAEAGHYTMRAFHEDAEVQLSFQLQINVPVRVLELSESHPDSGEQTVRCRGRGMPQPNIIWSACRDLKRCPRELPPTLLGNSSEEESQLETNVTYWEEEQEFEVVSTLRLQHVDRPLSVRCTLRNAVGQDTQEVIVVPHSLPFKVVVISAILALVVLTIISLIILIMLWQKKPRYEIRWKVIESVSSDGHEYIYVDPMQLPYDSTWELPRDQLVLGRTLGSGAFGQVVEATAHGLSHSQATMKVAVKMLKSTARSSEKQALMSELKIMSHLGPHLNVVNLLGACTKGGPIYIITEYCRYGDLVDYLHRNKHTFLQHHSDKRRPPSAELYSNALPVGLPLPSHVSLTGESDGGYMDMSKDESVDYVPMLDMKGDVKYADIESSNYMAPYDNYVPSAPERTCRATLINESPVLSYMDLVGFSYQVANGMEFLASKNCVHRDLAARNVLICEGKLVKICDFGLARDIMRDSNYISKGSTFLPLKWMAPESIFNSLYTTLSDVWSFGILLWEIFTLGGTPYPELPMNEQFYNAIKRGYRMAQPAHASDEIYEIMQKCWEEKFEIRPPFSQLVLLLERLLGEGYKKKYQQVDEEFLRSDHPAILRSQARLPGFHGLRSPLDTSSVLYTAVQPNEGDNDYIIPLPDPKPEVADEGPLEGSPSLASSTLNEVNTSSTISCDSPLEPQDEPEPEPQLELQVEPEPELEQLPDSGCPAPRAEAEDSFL
Chain of Platelet-derived growth factor receptor alpha (P16234 whole entry): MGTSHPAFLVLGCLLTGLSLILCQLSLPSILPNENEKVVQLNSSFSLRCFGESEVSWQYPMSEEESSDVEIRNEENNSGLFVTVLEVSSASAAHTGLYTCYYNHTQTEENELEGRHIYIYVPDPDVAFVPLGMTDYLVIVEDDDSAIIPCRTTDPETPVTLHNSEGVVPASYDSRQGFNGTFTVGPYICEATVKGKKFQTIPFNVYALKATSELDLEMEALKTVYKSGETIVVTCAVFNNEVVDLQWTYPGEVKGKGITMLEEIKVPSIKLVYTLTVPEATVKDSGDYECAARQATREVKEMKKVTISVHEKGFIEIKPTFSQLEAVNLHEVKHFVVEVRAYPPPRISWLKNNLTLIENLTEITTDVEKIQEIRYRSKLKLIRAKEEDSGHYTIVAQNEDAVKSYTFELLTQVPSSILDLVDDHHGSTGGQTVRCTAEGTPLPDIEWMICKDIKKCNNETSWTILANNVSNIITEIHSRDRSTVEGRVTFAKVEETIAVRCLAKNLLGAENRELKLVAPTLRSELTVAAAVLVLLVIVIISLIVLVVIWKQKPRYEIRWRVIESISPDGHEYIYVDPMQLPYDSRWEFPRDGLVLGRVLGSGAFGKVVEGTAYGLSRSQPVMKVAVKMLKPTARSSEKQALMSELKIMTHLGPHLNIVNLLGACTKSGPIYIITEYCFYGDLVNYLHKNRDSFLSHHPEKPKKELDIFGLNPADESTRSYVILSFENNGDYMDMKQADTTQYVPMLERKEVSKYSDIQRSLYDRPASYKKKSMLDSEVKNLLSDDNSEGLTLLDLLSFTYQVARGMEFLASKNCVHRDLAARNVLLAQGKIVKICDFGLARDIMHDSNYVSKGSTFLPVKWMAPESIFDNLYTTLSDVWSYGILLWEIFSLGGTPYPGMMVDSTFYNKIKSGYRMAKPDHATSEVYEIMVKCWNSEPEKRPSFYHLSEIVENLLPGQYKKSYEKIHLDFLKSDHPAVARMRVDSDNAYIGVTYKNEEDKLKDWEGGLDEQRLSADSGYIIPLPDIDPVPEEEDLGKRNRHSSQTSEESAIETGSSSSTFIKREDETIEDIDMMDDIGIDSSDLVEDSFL
Chain of Vascular endothelial growth factor receptor 1 (P17948 whole entry): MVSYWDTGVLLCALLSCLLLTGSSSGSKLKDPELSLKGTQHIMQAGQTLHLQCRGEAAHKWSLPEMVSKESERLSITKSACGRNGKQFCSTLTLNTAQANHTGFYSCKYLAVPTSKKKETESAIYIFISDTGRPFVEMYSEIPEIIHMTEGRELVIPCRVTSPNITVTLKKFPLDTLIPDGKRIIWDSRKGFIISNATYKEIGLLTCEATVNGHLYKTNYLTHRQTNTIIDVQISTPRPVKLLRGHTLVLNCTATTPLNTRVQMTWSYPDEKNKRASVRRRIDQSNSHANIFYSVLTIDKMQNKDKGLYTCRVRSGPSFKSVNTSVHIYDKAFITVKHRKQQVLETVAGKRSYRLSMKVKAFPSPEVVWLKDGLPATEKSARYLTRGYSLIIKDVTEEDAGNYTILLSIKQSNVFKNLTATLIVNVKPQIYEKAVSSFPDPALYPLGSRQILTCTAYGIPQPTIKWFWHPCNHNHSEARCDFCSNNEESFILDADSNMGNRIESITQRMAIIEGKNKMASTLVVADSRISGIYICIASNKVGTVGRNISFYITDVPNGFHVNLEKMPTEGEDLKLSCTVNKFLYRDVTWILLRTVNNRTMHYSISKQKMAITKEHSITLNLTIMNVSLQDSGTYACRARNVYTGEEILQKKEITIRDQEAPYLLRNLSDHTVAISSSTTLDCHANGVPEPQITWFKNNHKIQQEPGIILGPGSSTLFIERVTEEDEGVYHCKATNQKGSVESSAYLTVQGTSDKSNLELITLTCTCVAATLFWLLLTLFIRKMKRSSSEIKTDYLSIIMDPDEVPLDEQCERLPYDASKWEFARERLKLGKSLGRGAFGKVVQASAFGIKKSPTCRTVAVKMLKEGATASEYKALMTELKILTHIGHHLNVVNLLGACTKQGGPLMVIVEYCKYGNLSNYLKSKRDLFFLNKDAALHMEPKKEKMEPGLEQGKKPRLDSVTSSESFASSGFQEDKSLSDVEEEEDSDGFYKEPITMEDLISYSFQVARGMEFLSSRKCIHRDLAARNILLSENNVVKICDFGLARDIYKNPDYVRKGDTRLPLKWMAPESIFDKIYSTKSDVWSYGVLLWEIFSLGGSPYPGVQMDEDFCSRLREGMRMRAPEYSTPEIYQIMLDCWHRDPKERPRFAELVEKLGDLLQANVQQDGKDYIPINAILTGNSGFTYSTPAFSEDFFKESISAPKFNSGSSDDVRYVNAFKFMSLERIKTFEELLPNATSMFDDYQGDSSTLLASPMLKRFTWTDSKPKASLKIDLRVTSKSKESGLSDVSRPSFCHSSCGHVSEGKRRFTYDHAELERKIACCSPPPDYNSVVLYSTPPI

Row | SMILES | Stability [1] | Stability [2] | IC50 [3] | IC50 [4] | IC50 [5] | IC50 [6] | IC50 [7] | IC50 [8] | IC50 [9] | IC50 [10] | IC50 [11] | IC50 [12]
1 | COc1cc(C2=C(c3c[nH]c4ccccc34)C(=O)NC2=O)cc(OC)c1OC [MALEIMIDE] | 72 % ID/g | 68 % ID/g |  |  |  |  |  |  |  |  |  | 
2 | COc1cc(C2=C(c3c[nH]c4ccc(F)cc34)C(=O)NC2=O)cc(OC)c1OC |  |  | > 8480 nM | > 8480 nM | 8530 nM | 3470 nM | 1800 nM | 2670 nM | 1570 nM | 150 nM | 82 nM | 66 nM
